ChEMBL document CHEMBL1127574, “Design and synthesis of ellipticinium salts and 1,2-dihydroellipticines with high selectivities against human CNS cancers in vitro” (1994)

Experiments:
Format in all cases: functional
SW-620 = test: Tested in vitro for cytotoxicity in SW-620 cell line of Colon Cancer; conditions: Homo sapiens, read-out: Log TGI (converted)
In short: (§1)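 Compounds dissolved in DMSO and diluted 500-fold into aqueous medium; aliquots of the resulting solutions or suspensions added to cultured human tumor cells for 48 h. Growth read colorimetrically, either by tetrazolium reduction to formazan by viable cells or by protein staining of total cellular protein.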

MOLT-4 = test: Tested in vitro for cytotoxicity in MOLT-4 cell line of Leukemia; conditions: Homo sapiens, read-out: Log TGI (converted)
In short: (§2)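 Compounds dissolved in DMSO, then diluted 500-fold into aqueous medium. The resulting aqueous solutions or suspensions were added to the cultured human tumour cell lines, and the cells were exposed for 48 h. Growth was read colorimetrically in one of two ways: a metabolic assay in which viable cells reduce a tetrazolium salt to a formazan dye, or a protein stain for total cellular protein.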

HT-29 = test: Tested in vitro for cytotoxicity in HT-29 cell line of Colon Cancer; conditions: Homo sapiens, read-out: Log TGI (converted); in short: as §2
A498 = test: Tested in vitro for cytotoxicity in A498 cell line of Renal cancer; conditions: Homo sapiens, read-out: Log TGI (converted); in short: as §2
DMS-114 = test: Tested in vitro for cytotoxicity in DMS114 cell line of Small Cell Lung Cancer; conditions: Homo sapiens, read-out: Log TGI (converted); in short: as §2
KM12 = test: Tested in vitro for cytotoxicity in KM12 cell line of Colon Cancer; conditions: Homo sapiens, read-out: Log TGI (converted); in short: as §2
HCT-15 = test: Tested in vitro for cytotoxicity in HCT-15 cell line of Colon Cancer; conditions: Homo sapiens, read-out: Log TGI (converted); in short: as §2
HCT-116 = test: Tested in vitro for cytotoxicity in HCT116 cell line of Colon Cancer; conditions: Homo sapiens, read-out: Log TGI (converted); in short: as §2
SK-MEL-2 = test: Tested in vitro for cytotoxicity in SK-MEL-2 cell line of Melanoma; conditions: Homo sapiens, read-out: Log TGI (converted); in short: as §2
SK-MEL-28 = test: Tested in vitro for cytotoxicity in SK-MEL-28 cell line of Melanoma; conditions: Homo sapiens, read-out: Log TGI (converted); in short: as §2
CAKI-1 = test: Tested in vitro for cytotoxicity in CAKI-1 cell line of Renal cancer; conditions: Homo sapiens, read-out: Log TGI (converted); in short: as §2
Malme-3M = test: Tested in vitro for cytotoxicity in MALME-3M cell line of Melanoma; conditions: Homo sapiens, read-out: Log TGI (converted); in short: as §2
SNB-75 = test: Tested in vitro for cytotoxicity in SNB-75 cell line of CNS Cancer; conditions: Homo sapiens, read-out: Log TGI (converted); in short: as §1
CCRF-CEM [1] = test: Tested in vitro for cytotoxicity in CCRF-CEM cell line of Leukemia; conditions: Homo sapiens, read-out: Log TGI (converted); in short: as §2
U-251 = test: Tested in vitro for cytotoxicity in U251 cell line of CNS Cancer; conditions: Homo sapiens, read-out: Log TGI (converted); in short: as §1
XF498 = test: Tested in vitro for cytotoxicity in XF498 cell line of CNS Cancer; conditions: Homo sapiens, read-out: Log TGI (converted)
In short: (§3)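 Compound DMSO solutions diluted 500-fold into aqueous medium; the resulting solutions or suspensions were added to cultured human tumor cells for 48 h. Growth was read colorimetrically, either by tetrazolium reduction to formazan by viable cells or by a protein stain for total cellular protein.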

DMS-273 = test: Tested in vitro for cytotoxicity in DMS273 cell line of Small Cell Lung Cancer; conditions: Homo sapiens, read-out: Log TGI (converted); in short: as §2
NCI-H460 = test: Tested in vitro for cytotoxicity in NCI-H460 cell line of Non-Small Cell Lung Cancer; conditions: Homo sapiens, read-out: Log TGI (converted); in short: as §2
786-0 = test: Tested in vitro for cytotoxicity in 786-0 cell line of Renal cancer; conditions: Homo sapiens, read-out: Log TGI (converted); in short: as §2
HOP-18 = test: Tested in vitro for cytotoxicity in HOP-18 cell line of Non-Small Cell Lung Cancer; conditions: Homo sapiens, read-out: Log TGI (converted); in short: as §2
SF-268 = test: Tested in vitro for cytotoxicity in SF-268 cell lines; conditions: Homo sapiens; in short: as §2
HL-60 = test: Tested in vitro for cytotoxicity in HL-60(TB) cell line of Leukemia; conditions: Homo sapiens, read-out: Log TGI (converted)
In short: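 Compounds were dissolved in DMSO and diluted 500-fold in aqueous medium. Aliquots of the resulting solution or suspension were added to the cultured cells for 48 h. Growth was read colorimetrically, either by tetrazolium reduction to formazan in viable cells or by a total-protein stain.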

SNB-78 = test: Tested in vitro for cytotoxicity in SNB-78 cell line of CNS Cancer; conditions: Homo sapiens, read-out: Log TGI (converted); in short: as §1
TK-10 = test: Tested in vitro for cytotoxicity in TK-10 cell line of Renal cancer; conditions: Homo sapiens, read-out: Log TGI (converted); in short: as §1
M14 = test: Tested in vitro for cytotoxicity in M14 cell line of Melanoma; conditions: Homo sapiens, read-out: Log TGI (converted); in short: as §2
OVCAR-5 = test: Tested in vitro for cytotoxicity in OVCAR-5 cell line of Ovarian Cancer; conditions: Homo sapiens, read-out: Log TGI (converted); in short: as §2
UACC-257 = test: Tested in vitro for cytotoxicity in UACC-257 cell line of Melanoma; conditions: Homo sapiens, read-out: Log TGI (converted); in short: as §1
SNB-19 = test: Tested in vitro for cytotoxicity in SNB-19 cell line of CNS Cancer; conditions: Homo sapiens, read-out: Log TGI (converted); in short: as §3
DLD-1 = test: Tested in vitro for cytotoxicity in DLD-1 cell line of Colon Cancer; conditions: Homo sapiens, read-out: Log TGI (converted); in short: as §2
CCRF-CEM [2] = test: Tested in vitro for cytotoxicity in CCRF-CEM cell lines; conditions: Homo sapiens; in short: as §2
EKVX = test: Tested in vitro for cytotoxicity in EKVX cell line of Non-Small Cell Lung Cancer; conditions: Homo sapiens, read-out: Log TGI (converted); in short: as §3

**Q.** Which results are given for COc1ccc2[nH]c3c(C)c4cc[n+](C)cc4c(C)c3c2c1?
**A.** TGI (SW-620): > 100 µM; TGI (MOLT-4): > 100 µM; TGI (HT-29): > 100 µM; TGI (A498): > 100 µM; TGI (DMS-114): 6.31 µM; TGI (KM12): 25.1 µM; TGI (HCT-15): > 100 µM; TGI (HCT-116): > 100 µM; TGI (SK-MEL-2): 63.1 µM; TGI (SK-MEL-28): 50.1 µM; TGI (CAKI-1): > 100 µM; TGI (Malme-3M): 25.1 µM; TGI (SNB-75): 3.16 µM; TGI (CCRF-CEM [1]): > 100 µM; TGI (U-251): 5.01 µM; TGI (XF498): 10 µM; TGI (DMS-273): 63.1 µM; TGI (NCI-H460): 79.4 µM; TGI (786-0): 5.01 µM; TGI (HOP-18): > 100 µM; GI50 (SF-268): 0.409 µM; TGI (HL-60): > 100 µM; TGI (SNB-78): 10 µM; TGI (TK-10): > 100 µM; TGI (M14): > 100 µM; TGI (OVCAR-5): > 100 µM; TGI (UACC-257): > 100 µM; TGI (SNB-19): 10 µM; TGI (DLD-1): > 100 µM; GI50 (CCRF-CEM [2]): 4.22 µM; TGI (EKVX): 25.1 µM
